Assay results as given in ChEMBL document CHEMBL4834402, “Discovery of TAK-981, a First-in-Class Inhibitor of SUMO-Activating Enzyme for the Treatment of Cancer” (J Med Chem, 2021).

What was measured:
[1] = molecular target: T1, SUMO-activating enzyme (Homo sapiens, UniProt Q9UBT2); experiment: Inhibition of SAE in human HCT116 cells assessed as redistribution of SUMO2/3 proteins from nucleus to cytosol preincubated for 2 hrs followed by compound washout and measured immediately by immunofluorescence assay; assay type: cell-based, HCT-116
T1 sequence (Q9UBE0 whole entry): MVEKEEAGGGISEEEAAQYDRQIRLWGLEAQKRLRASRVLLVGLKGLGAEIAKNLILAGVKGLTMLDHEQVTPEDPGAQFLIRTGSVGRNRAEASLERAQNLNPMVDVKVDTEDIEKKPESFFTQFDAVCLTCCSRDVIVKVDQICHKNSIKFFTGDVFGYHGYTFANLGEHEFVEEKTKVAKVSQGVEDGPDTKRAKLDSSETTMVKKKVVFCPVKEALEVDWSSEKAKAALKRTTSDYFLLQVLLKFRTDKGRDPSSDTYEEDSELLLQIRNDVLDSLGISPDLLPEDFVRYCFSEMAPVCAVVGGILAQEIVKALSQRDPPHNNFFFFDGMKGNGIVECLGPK
T1 sequence (Q9UBT2 whole entry): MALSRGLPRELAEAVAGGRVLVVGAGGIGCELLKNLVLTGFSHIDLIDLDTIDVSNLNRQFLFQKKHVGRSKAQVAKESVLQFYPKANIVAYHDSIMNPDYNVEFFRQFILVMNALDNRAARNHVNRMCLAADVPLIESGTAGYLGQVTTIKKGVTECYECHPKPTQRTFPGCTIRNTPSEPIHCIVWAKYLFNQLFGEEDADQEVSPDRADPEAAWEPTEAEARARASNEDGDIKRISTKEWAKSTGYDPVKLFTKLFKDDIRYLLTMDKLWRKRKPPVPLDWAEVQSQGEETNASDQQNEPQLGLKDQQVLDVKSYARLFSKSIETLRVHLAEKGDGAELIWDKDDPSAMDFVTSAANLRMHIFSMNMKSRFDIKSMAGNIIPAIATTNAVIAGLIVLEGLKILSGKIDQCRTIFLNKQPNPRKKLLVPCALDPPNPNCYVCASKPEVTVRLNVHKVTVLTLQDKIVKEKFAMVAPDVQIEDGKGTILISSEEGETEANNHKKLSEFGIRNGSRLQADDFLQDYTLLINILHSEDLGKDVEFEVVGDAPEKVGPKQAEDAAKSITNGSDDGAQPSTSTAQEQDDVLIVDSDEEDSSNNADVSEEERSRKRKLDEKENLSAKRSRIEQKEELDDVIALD
Procedure, shortened: (§1)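 Washout format of the SUMO2/3 immunofluorescence assay in HCT116 cells. Cells were exposed to a range of concentrations for 2 h, then washed free of compound.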

[2] = molecular target: T1, SUMO-activating enzyme; experiment: Inhibition of SAE in human HCT116 cells assessed as reduction in redistribution of SUMO2/3 proteins from nucleus to cytosol incubated for 4 hrs by immunofluorescence assay; assay type: cell-based, HCT-116
Procedure, shortened: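 HCT-116 cells exposed to compound across a concentration range for 4 h, then stained with anti-SUMO2/3 monoclonal antibody. Automated imaging scored the nuclear (inner) to cytoplasmic (outer) SUMO2/3 ratio. IC50 taken from the dose response.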

[3] = molecular target: T1, SUMO-activating enzyme; experiment: Inhibition of recombinant SAE (unknown origin) assessed as reduction in transfer of SUMO1 to UBC9 using SUMO1 as a substrate in presence of ATP at Km concentration by HTRF assay; assay type: protein-complex assay
Procedure, shortened: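 HTRF transthiolation assay measuring transfer of SUMO1 to UBC9, the E2 for SAE.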

[4] = molecular target: T2, NEDD8 activating enzyme (Homo sapiens, UniProt Q8TBC4); experiment: Inhibition of recombinant NAE (unknown origin) in presence of ATP at Km concentration by HTRF assay; assay type: protein-complex assay
T2 sequence (Q8TBC4 whole entry): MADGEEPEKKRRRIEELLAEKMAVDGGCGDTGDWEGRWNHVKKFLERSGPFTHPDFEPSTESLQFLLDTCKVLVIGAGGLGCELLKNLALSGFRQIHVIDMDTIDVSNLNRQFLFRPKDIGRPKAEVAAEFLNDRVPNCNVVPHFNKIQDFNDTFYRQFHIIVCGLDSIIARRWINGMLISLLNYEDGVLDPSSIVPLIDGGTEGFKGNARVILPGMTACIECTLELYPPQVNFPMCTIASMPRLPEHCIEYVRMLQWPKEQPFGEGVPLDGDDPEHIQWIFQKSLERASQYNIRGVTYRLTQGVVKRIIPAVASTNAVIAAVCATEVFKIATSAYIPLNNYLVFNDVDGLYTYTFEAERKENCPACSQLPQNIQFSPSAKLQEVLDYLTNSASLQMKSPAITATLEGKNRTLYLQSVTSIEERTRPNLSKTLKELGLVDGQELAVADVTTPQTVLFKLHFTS
T2 sequence (Q13564 whole entry): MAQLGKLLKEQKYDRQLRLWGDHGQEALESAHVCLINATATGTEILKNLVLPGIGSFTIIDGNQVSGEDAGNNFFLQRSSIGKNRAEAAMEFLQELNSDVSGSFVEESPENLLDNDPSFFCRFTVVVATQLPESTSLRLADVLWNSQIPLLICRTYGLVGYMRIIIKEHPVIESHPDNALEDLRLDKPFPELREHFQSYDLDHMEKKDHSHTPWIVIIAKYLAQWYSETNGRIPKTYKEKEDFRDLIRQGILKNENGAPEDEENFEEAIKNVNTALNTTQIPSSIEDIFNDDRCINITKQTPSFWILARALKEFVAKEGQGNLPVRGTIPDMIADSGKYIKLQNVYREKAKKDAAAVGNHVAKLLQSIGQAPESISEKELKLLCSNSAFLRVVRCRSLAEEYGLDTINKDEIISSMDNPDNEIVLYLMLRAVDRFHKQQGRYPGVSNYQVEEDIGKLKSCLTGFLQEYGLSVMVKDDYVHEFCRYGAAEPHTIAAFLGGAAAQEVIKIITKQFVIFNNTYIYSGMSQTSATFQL

[5] = molecular target: T1, SUMO-activating enzyme; experiment: Inhibition of SAE in human HCT116 cells assessed as redistribution of SUMO2/3 proteins from nucleus to cytosol preincubated for 2 hrs followed by compound washout and measured after 8 hrs by immunofluorescence assay; assay type: cell-based, HCT-116; procedure, shortened: as §1
[6] = Inhibition of recombinant UAE (unknown origin) in presence of ATP at Km concentration by HTRF assay; design: species or system Homo sapiens

Compound	IC50 [1] [nM]	IC50 [2] [nM]	IC50 [3] [nM]	IC50 [4] [nM]	IC50 [5] [nM]	IC50 [6] [nM]
NC(c1cccc(Cl)c1)c1csc(C(=O)c2cncnc2N[C@@H]2C[C@H](COS(N)(=O)=O)[C@@H](O)C2)c1 (stereo in doubt; 33)	83	50	0.7	> 1000	499	
CC(O)(c1csc(C(=O)c2cncnc2N[C@@H]2C[C@H](COS(N)(=O)=O)[C@@H](O)[C@H]2O)c1)c1cccc(Br)n1 (some centres not stated)	251	47	0.1	31	361	616
NS(=O)(=O)OC[C@H]1C[C@@H](Nc2ncncc2C(=O)c2cc(C3OCCc4ccc(Cl)cc43)c(Cl)s2)C[C@@H]1O (some centres not stated)	10	8	1	> 1000	14	> 1000
NS(=O)(=O)OC[C@H]1C[C@@H](Nc2ncncc2C(=O)c2cc(C3NCCc4ccc(Cl)cc43)c(Cl)s2)C[C@@H]1O (some centres not stated)	9	7	0.4	> 1000	17	> 1000
Cc1sc(C(=O)c2cncnc2N[C@@H]2C[C@H](COS(N)(=O)=O)[C@@H](O)C2)cc1Cc1cccc(Cl)c1	66	19	1.2	32	403	> 1000
Cc1sc(C(=O)c2cncnc2N[C@@H]2C[C@H](COS(N)(=O)=O)[C@@H](O)C2)cc1C(O)c1cccc(Cl)c1 (some centres not stated)	8	6	0.3	64	21	> 1000
CC(N)(c1cccc(Cl)c1)c1csc(C(=O)c2cncnc2N[C@@H]2C[C@H](COS(N)(=O)=O)[C@@H](O)C2)c1 (some centres not stated)	29	16	0.3	> 1000	101	> 1000
CC(O)(c1cccc(Cl)c1)c1csc(C(=O)c2cncnc2N[C@@H]2C[C@H](COS(N)(=O)=O)[C@@H](O)C2)c1 (some centres not stated)	19	12	0.2	343	233	> 1000
NS(=O)(=O)OC[C@H]1C[C@@H](Nc2ncncc2C(=O)c2cc(C(O)c3cccc(Cl)c3)cs2)C[C@@H]1O (stereo in doubt; 31)	43	55	0.2	216	955	
NC(c1cccc(Cl)c1)c1csc(C(=O)c2cncnc2N[C@@H]2C[C@H](COS(N)(=O)=O)[C@@H](O)C2)c1 (stereo in doubt; 32)		1030	1.5	328		> 1000
NS(=O)(=O)OC[C@H]1C[C@@H](Nc2ncncc2C(=O)c2ccn(Cc3ccc(Cl)o3)n2)C[C@@H]1O		33	1.1	435		> 1000
N#Cc1sc(C(=O)c2cncnc2N[C@@H]2C[C@H](COS(N)(=O)=O)[C@@H](O)C2)cc1Cc1cccc(Cl)c1		6260	19	> 1000		> 1000
NS(=O)(=O)OC[C@H]1C[C@@H](Nc2ncncc2C(=O)c2ccn(Cc3ccccc3)n2)[C@@H](O)[C@@H]1O		1530	27	748		> 1000
NC(c1cccc(Cl)c1)c1cc(C(=O)c2cncnc2N[C@@H]2C[C@H](COS(N)(=O)=O)[C@@H](O)C2)sc1Cl (some centres not stated)	17	10	0.4	861	39	> 1000
Cc1sc(C(=O)c2cncnc2N[C@@H]2C[C@H](COS(N)(=O)=O)[C@@H](O)C2)cc1C1OCCc2ccccc21 (some centres not stated)	4	6	0.3	102	14	> 1000
CN1CCc2ccc(Cl)cc2C1c1csc(C(=O)c2cncnc2N[C@@H]2C[C@H](COS(N)(=O)=O)[C@@H](O)C2)c1 (some centres not stated)		638	2.5	> 1000		> 1000

Compound	IC50 [1] [nM]	IC50 [2] [nM]	IC50 [3] [nM]	IC50 [4] [nM]	IC50 [5] [nM]	IC50 [6] [nM]
NS(=O)(=O)OC[C@H]1C[C@@H](Nc2ncncc2C(=O)c2ccn(Cc3ccccc3)c2)C[C@@H]1O		30	1.7	23		> 1000
NS(=O)(=O)OC[C@H]1C[C@@H](Nc2ncncc2C(=O)c2cc([C@@H]3OCCc4ccccc43)cs2)C[C@@H]1O	5	4	0.4	198	39	> 1000
NS(=O)(=O)OC[C@H]1C[C@@H](Nc2ncncc2C(=O)c2cc(C(O)c3cccc(Cl)c3)c(Cl)s2)C[C@@H]1O (some centres not stated)	17	9	0.3	341	70	> 1000
Cc1sc(C(=O)c2cncnc2N[C@@H]2C[C@H](COS(N)(=O)=O)[C@@H](O)C2)cc1C1OCCc2cccnc21 (some centres not stated)	19		0.2	507	64	> 1000
NS(=O)(=O)OC[C@H]1C[C@@H](Nc2ncncc2C(=O)c2ccn(CC3CCCCC3)n2)C[C@@H]1O		1610	8.2	276		> 1000
Cc1sc(C(=O)c2cncnc2N[C@@H]2C[C@H](COS(N)(=O)=O)[C@@H](O)C2)cc1C1OCCc2ccc(Cl)nc21 (some centres not stated)	18	20	0.1	203	89	> 1000
NS(=O)(=O)OC[C@H]1C[C@@H](Nc2ncncc2C(=O)c2ccn(Cc3ccccc3Cl)n2)C[C@@H]1O		332	3.2	215		> 1000
NS(=O)(=O)OC[C@H]1C[C@@H](Nc2ncncc2C(=O)c2cnn(Cc3ccccc3)c2)C[C@@H]1O		2940	6.3	122		> 1000
NS(=O)(=O)OC[C@H]1C[C@@H](Nc2ncncc2C(=O)c2cc(Cc3cccc(Cl)c3)c(Cl)s2)C[C@@H]1O	184	108	3.6	681	1400	> 1000
Cc1sc(C(=O)c2cncnc2N[C@@H]2C[C@H](COS(N)(=O)=O)[C@@H](O)C2)cc1[C@H]1NCCc2ccc(Cl)cc21		399	30	554		> 1000
Cc1cccc(Cn2ccc(C(=O)c3cncnc3N[C@@H]3C[C@H](COS(N)(=O)=O)[C@@H](O)C3)n2)c1		29	1.7	308		> 1000
NS(=O)(=O)OC[C@@H]1C[C@@H](Nc2ncncc2C(=O)c2ccn(Cc3ccccc3)n2)C[C@@H]1O		> 1000	22	806		> 1000
NS(=O)(=O)OC[C@H]1C[C@@H](Nc2ncncc2C(=O)c2ccn(Cc3cccc(Br)c3)c2)C[C@@H]1O		14	0.6	10		> 1000
NS(=O)(=O)OC[C@H]1C[C@@H](Nc2ncncc2C(=O)c2ccn(Cc3ccc(Cl)s3)n2)C[C@@H]1O		228	2	353		> 1000
CNC(c1cccc(Cl)c1)c1csc(C(=O)c2cncnc2N[C@@H]2C[C@H](COS(N)(=O)=O)[C@@H](O)C2)c1 (some centres not stated)		436	3.7	956		> 1000
NS(=O)(=O)OC[C@H]1C[C@@H](Nc2ncncc2C(=O)c2ccn(Cc3cccc(Br)n3)n2)C[C@@H]1O		49	0.7	581		> 1000
